Measured values reported in ChEMBL document CHEMBL2375315, “Alkaloids from the deep-sea-derived fungus Aspergillus westerdijkiae DFFSCS013” (J Nat Prod, 2013).

How the values were obtained:
Assay type in all cases: functional, cell-based
A549 = experiment: Cytotoxicity against human A549 cells by MTT assay
Outline: (§1)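 Human tumour lines (erythroid leukemic K562, promyelocytic leukemia HL-60, breast adenocarcinoma MCF-7, lung carcinoma A549) exposed to compounds; viability read by MTT method, following a previously published protocol; IC50 values derived.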

MCF7 = experiment: Cytotoxicity against human MCF7 cells by MTT assay; outline: as §1
K562 = experiment: Cytotoxicity against human K562 cells by MTT assay; outline: as §1
HL-60 = experiment: Cytotoxicity against human HL60 cells by MTT assay; outline: as §1

C[C@H]1NC(=O)c2ccccc2-n2c1nc1ccccc1c2=O
IC50 (A549): > 10 µM | IC50 (MCF7): > 10 µM | IC50 (K562): > 10 µM | IC50 (HL-60): > 10 µM

C[C@@H]1NC(=O)c2ccccc2-n2c1nc1c(c2=O)C=CC=CO1
IC50 (A549): > 10 µM | IC50 (MCF7): > 10 µM | IC50 (K562): > 10 µM | IC50 (HL-60): > 10 µM

O=C1NCc2nc3c(O)cccc3c(=O)n2-c2ccccc21
IC50 (A549): > 10 µM | IC50 (MCF7): > 10 µM | IC50 (K562): > 10 µM | IC50 (HL-60): > 10 µM

CC1(C)C=Cc2c(ccc3c2NC(=O)[C@@]32[C@H](O)[C@@]34NC(=O)[C@]5(CCCN5C3=O)C[C@H]4C2(C)C)O1 [SCLEROTIAMIDE]
IC50 (A549): > 10 µM | IC50 (MCF7): > 10 µM | IC50 (K562): 26 µM | IC50 (HL-60): 45 µM

CC1(C)C=Cc2c3c(cc(Cl)c2O1)[C@@]1(C(=O)N3)[C@H](O)[C@@]23NC(=O)[C@]4(CCCN4C2=O)C[C@H]3C1(C)C
IC50 (A549): > 10 µM | IC50 (MCF7): > 10 µM | IC50 (K562): 44 µM | IC50 (HL-60): > 10 µM

CC1(C)C=Cc2c(ccc3c2NC(=O)[C@@]32[C@@H](O)[C@@]34NC(=O)[C@]5(CCCN5C3=O)C[C@H]4C2(C)C)O1
IC50 (A549): > 10 µM | IC50 (MCF7): > 10 µM | IC50 (K562): 53 µM | IC50 (HL-60): > 10 µM

C[C@@H]1NC(=O)c2ccccc2-n2c1nc1c(O)cccc1c2=O
IC50 (A549): > 10 µM | IC50 (MCF7): > 10 µM | IC50 (K562): > 10 µM | IC50 (HL-60): > 10 µM

CC(C)CC(=O)OC(/C(=N/O)C(N)=O)C(C)C (configuration not stated)
IC50 (A549): > 10 µM | IC50 (MCF7): > 10 µM | IC50 (K562): > 10 µM | IC50 (HL-60): > 10 µM
